Legend:
rats [1] = assay: Maximal tolerability dose; format: in vivo; conditions: intraperitoneal
rats [2] = assay: Renal histological examination; format: in vivo; conditions: rat kidney; for maximal SQS: mean ± SD, SD
[3] = Kidney PK of CMS/CMS-E2 and formed colistin/colistin B; format: in vivo, rats; conditions: for AUC0-inf CMS/CMS-E2 in kidneys / Tmax CMS/CMS-E2 in kidneys / t1/2 CMS/CMS-E2 in kidneys / Cmax CMS/CMS-E2 in kidneys: rat kidney cortex, LC-MS/MS; for AUC0-inf CMS/CMS-E2 in kidneys / Tmax CMS/CMS-E2 in kidneys / t1/2 CMS/CMS-E2 in kidneys: NCA; for Cmax CMS/CMS-E2 in kidneys: mean ± SD, SD; for Kidney/plasma ratio of Cmax, CMS/CMS-E2: rats
Summary of the method: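 Male Sprague-Dawley rats (300 ± 15 g) got one i.p. dose in saline. At each sampling time rats were anaesthetised with tiletamine-zolazepam (40 mg/kg) and killed, and the left kidney was frozen at −70 °C. Kidney cortex was homogenised in saline (1:10 m/v, 1% BSA). Samples went through WCX solid-phase extraction with polymyxin B1 internal standard, then LC-MS/MS. Prodrug was calculated as total (after […] sulfuric acid hydrolysis) minus free colistin/colistin B. Parameters came from non-compartmental analysis.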

rats [4] = assay: Kidney injury biomarkers: plasma CR and BUN; format: in vivo; conditions: rat plasma, mean ± SD
Summary of the method: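 Rats (male Sprague-Dawley) received one i.p. injection in saline, with a saline control group. Plasma came from serial heparinised jugular-vein samples, plus blood taken at sacrifice in a second cohort. Creatinine and blood urea nitrogen were measured on an automatic biochemical analyser. Peak levels and times to peak were taken from the time profiles and given as mean ± SD.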

rats [5] = assay: PK-TD model, TD component; format: in vivo; conditions: i.p., mean ± SD
Summary of the method: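 Plasma creatinine and BUN time courses were linked to plasma colistin/colistin B through an indirect hypothetical effect compartment. K_e is the rate constant from the central to the effect compartment. The effect was linear: E = E₀ + S·C_e, with E₀ the pre-dose baseline. T_lag was calculated as 1/K_e. Fit was judged by R², AIC, BIC and visual inspection. Parameters are mean ± SD.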

[6] = PK-TD model, PK component; format: in vivo; conditions: rats, single i.p. CMS-E2 40 mg/kg CBA, one-compartment PK-TD model, mean ± SD
Summary of the method: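 Plasma prodrug and formed colistin/colistin B concentrations after i.p. dosing were fitted by a compartmental model. The final model used one compartment each for prodrug and formed drug, a conversion rate constant, and linear first-order total clearance from both. Fit was judged by R², AIC, BIC and visual inspection. Estimates are mean ± SD.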

[7] = Plasma PK of CMS/CMS-E2 and formed colistin/colistin B; format: in vivo, rats; conditions: rat plasma, LC-MS/MS, NCA, mean ± SD
Summary of the method: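 Male Sprague-Dawley rats were dosed once i.p. in saline, and serial jugular-vein blood was taken before and after dosing. Blood was heparinised (1%), spun at 4,982 × g for 10 min at 4 °C, and plasma stored at −70 °C. Plasma (40 µL) went through WCX solid-phase extraction with polymyxin B1 internal standard, then LC-MS/MS. Prodrug was total (acid-hydrolysed) minus free analyte. […] Values are mean ± SD, compared by Wilcoxon rank sum.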

[8] = single i.p. CMS or CMS-E2 20 mg/kg CBA
[9] = single i.p. CMS-E2 40 mg/kg CBA

Substance: Colistin B methanesulphonate [CMS-E2]
- maximal tolerability dose (rats [1]): 40 mg/kg CBA
- histological lesions during the first 2 h (rats [2]; PAS stain, single i.p. CMS or CMS-E2 20 mg/kg CBA): No obvious histological lesion
- maximal SQS (rats [2]; [8]): 0.667 ± 0.577
- histological damage at time points other than 4 h (rats [2]; single i.p. CMS-E2 20 mg/kg CBA): no obvious damage was observed
- recovery of histological damage at 24 h (rats [2]; [9]): all damage was completely recovered
- maximal SQS (rats [2]; [9]): 2.33 ± 1.16
- AUC0-inf CMS/CMS-E2 in kidneys [3, 8]: 289 µg·h/g
- Tmax CMS/CMS-E2 in kidneys [3, 8]: 2 h
- t1/2 CMS/CMS-E2 in kidneys [3, 8]: 0.56 h
- Cmax CMS/CMS-E2 in kidneys [3, 8]: 105 ± 25.3 µg/g
- AUC0-inf CMS/CMS-E2 in kidneys [3, 9]: 2496 µg·h/g
- Tmax CMS/CMS-E2 in kidneys [3, 9]: 4 h
- t1/2 CMS/CMS-E2 in kidneys [3, 9]: 2.02 h
- Cmax CMS/CMS-E2 in kidneys [3, 9]: 379 ± 85.5 µg/g
- Kidney/plasma ratio of Cmax, CMS/CMS-E2 [3, 8]: 5.50
- Kidney/plasma ratio of Cmax, CMS/CMS-E2 [3, 9]: 7.44
- peak BUN level (rats [4]; [8]): 12.4 ± 5.21 mmol/L
- peak CR level (rats [4]; [8]): 33.4 ± 3.44 µmol/L
- time of peak BUN (rats [4]; [8]): 6.00 ± 0.00 h
- time of peak CR level (rats [4]; [8]): 4.67 ± 1.89 h
- peak BUN level (rats [4]; [9]): 23.0 ± 5.59 mmol/L
- peak CR level (rats [4]; [9]): 104 ± 40.4 µmol/L
- time of peak BUN (rats [4]; [9]): 11.1 ± 3.00 h
- time of peak CR level (rats [4]; [9]): 8.86 ± 3.18 h
- S (slope between colistin/colistin B concentration in effect compartment and CR) (rats [5]; E = E0 + S·Ce): 13.0 ± 3.52 mmol/g
- Ke (rate from colistin/colistin B central compartment to effect compartment), BUN (rats [5]; indirect link PK-TD model, effect = BUN): 0.182 ± 0.164 h⁻¹
- Ke (rate from colistin/colistin B central compartment to effect compartment), CR (rats [5]; indirect link PK-TD model, effect = plasma CR): 0.814 ± 0.524 h⁻¹
- Tlag (lag time), BUN (rats [5]; reciprocal of Ke, effect = BUN): 11.9 ± 9.46 h
- Tlag (lag time), CR (rats [5]; reciprocal of Ke, effect = plasma CR): 1.83 ± 1.05 h
- CLCMS/CMS-E2 (total body clearance) [6]: 3.20 ± 1.74 mL/min/kg
- Ka CMS/CMS-E2 (absorption rate) [6]: 0.673 ± 0.208 h⁻¹
- V (volume of distribution) [6]: 0.291 ± 0.105 L/kg
- AUC0-inf CMS/CMS-E2 in plasma [7, 8]: 37.2 ± 10.5 µg·h/mL
- CL/F CMS/CMS-E2 [7, 8]: 9.90 ± 3.34 mL/min/kg
- Cmax CMS/CMS-E2 in plasma [7, 8]: 19100 ± 4500 ng/mL
- Tmax CMS/CMS-E2 in plasma [7, 8]: 0.500 ± 0.00 h
- Vd/F CMS/CMS-E2 [7, 8]: 0.464 ± 0.108 L/kg
- t1/2 CMS/CMS-E2 in plasma [7, 8]: 0.573 ± 0.16 h
- AUC0-inf CMS/CMS-E2 in plasma [7, 9]: 226 ± 125 µg·h/mL
- CL/F CMS/CMS-E2 [7, 9]: 4.18 ± 2.56 mL/min/kg
- Cmax CMS/CMS-E2 in plasma [7, 9]: 50900 ± 23500 ng/mL
- Tmax CMS/CMS-E2 in plasma [7, 9]: 1.75 ± 0.433 h
- Vd/F CMS/CMS-E2 [7, 9]: 0.497 ± 0.278 L/kg
- t1/2 CMS/CMS-E2 in plasma [7, 9]: 1.57 ± 0.522 h

Source: PMC12065821 (Scientific Reports, 2025)
